From ChEMBL document CHEMBL1126837, “Inhibitors of acyl-CoA:cholesterol acyltransferase. 5. Identification and structure-activity relationships of novel beta-ketoamides as hypocholesterolemic agents” (J Med Chem, 1993)

Experiments:
[1] = tested on: Rattus norvegicus; assay: Tested for percentage change in total cholesterol in cholic acid (0.5%)-cholesterol (1.5%) -peanut oil (5.5%)-fed rats at 30 mg/kg; type: functional
Outline: (§1)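 Male Sprague-Dawley rats (200-225 g) got a single oral gavage at 4 p.m. The compound was suspended in 1.5% carboxymethylcellulose/0.2% Tween-20 in water; controls got vehicle. Rats then fed ad libitum overnight on chow with 5.5% peanut oil, 1.5% cholesterol and 0.5% cholic acid. Blood was taken by cardiac puncture under ether at 8 a.m. Serum total cholesterol is given as % change versus vehicle controls (unpaired two-tailed t-test, p<0.05).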

[2] = biological target: O-acyltransferase (Oryctolagus cuniculus, UniProt G1SFD9); assay: In vitro inhibition of Acyl coenzyme A:cholesterol acyltransferase in intestinal microsomes isolated from cholesterol-fed rabbits; type: functional, Intestine
Sequence of O-acyltransferase (G1SFD9 1-524): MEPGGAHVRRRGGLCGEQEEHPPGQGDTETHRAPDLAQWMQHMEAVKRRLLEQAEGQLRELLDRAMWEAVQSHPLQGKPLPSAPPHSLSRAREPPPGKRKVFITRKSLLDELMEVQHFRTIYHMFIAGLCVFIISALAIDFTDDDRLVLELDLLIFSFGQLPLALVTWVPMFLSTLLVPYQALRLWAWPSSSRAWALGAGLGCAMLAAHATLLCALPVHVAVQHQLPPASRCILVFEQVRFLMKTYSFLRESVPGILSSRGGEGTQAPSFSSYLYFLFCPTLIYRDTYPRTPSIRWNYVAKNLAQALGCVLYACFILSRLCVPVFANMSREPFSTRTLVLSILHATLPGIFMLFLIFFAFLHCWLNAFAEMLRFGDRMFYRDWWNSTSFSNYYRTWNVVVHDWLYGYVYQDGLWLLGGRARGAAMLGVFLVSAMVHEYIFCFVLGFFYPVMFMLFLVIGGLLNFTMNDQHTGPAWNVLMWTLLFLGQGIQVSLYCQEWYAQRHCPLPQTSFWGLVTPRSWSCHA
Outline: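 Intestinal microsomes from cholesterol-fed rabbits were incubated with the compound and [1-14C]oleoyl-CoA as substrate. IC50 is the micromolar concentration giving 50% inhibition of enzyme activity. Each determination was done in triplicate.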

[3] = tested on: Rattus norvegicus; assay: Tested for percentage change in total cholesterol in cholic acid (0.5%)-cholesterol (1.5%) -peanut oil (5.5%)-fed rats at 3 mg/kg; type: functional; outline: as §1

SMILES | IC50 [2] | Change [1] | Change [3]
CCCCCCCCCCC(=O)CC(=O)Nc1c(C(C)C)cccc1C(C)C | 60 nM | -30% | –
CC(C)c1cccc(C(C)C)c1NC(=O)CC(=O)C1(c2ccccc2)CCCC1 | 11 nM | -37% | –
CC(C)c1cccc(C(C)C)c1NC(=O)CC(=O)c1ccccc1 | 810 nM | -4% | 0%
CC(C)c1cccc(C(C)C)c1NC(=O)CC(=O)CC(c1ccccc1)c1ccccc1 | 44 nM | -43% | -23%
CCCCCCCCCCCC(=O)C(C)(C)C(=O)N(C)c1c(OC)cc(OC)cc1OC | – | -40% | –
CCCCCCCC1CC(C(=O)Nc2c(C(C)C)cccc2C(C)C)C(=O)O1 (stereo unspecified) | – | -26% | –
CC(C)c1cccc(C(C)C)c1NC(=O)CC(O)CC(c1ccccc1)c1ccccc1 (stereo unspecified) | 3500 nM | -10% | –
CCCCCCCCCCCC(=O)CC(=O)Nc1c(OC)cc(OC)cc1OC | 150 nM | -31% | –
CCCCCCC1CCC(C(=O)Nc2c(C(C)C)cccc2C(C)C)C(=O)O1 (stereo unspecified) | – | -43% | –
CCCCCCCCCCCCC1CC(C(=O)Nc2c(C(C)C)cccc2C(C)C)C(=O)N1 (stereo unspecified) | 53 nM | -20% | –

The next lines start with results.

IC50 [2] | SMILES | Change [1] | Change [3]
340 nM | CCCCCCCC1CCC(C(=O)Nc2c(C(C)C)cccc2C(C)C)C(=O)O1 (stereo unspecified) | -11% | –
370 nM | CCCCCCCCCCCC(=O)C(C)(C)C(=O)Nc1c(OC)cc(OC)cc1OC | -44% | 0%
230 nM | CC(C)c1cccc(C(C)C)c1NC(=O)CC(=O)CCCCCCCCCCO | -29% | -2%
35 nM | CC(C)c1cccc(C(C)C)c1NC(=O)CC(=O)C(c1ccccc1)c1ccccc1 | -65% | -21%
6 nM | CCCCCCCCCCCCCC(=O)CC(=O)Nc1c(C(C)C)cccc1C(C)C | -66% | -38%
11 nM | CCCCCCCCCCCCC(=O)CC(=O)Nc1c(C(C)C)cccc1C(C)C | -56% | -31%
210 nM | CC(C)c1cccc(C(C)C)c1NC(=O)C/C(CC(c1ccccc1)c1ccccc1)=N\O | -1% | 0%
97 nM | CCCCCCCCCC(=O)CC(=O)Nc1c(C(C)C)cccc1C(C)C | -54% | -5%
1000 nM | CCCCCCCCCCCC(=O)C(C)(C)C(=O)N(C)c1c(C(C)C)cccc1C(C)C | -60% | 0%
69 nM | CCCCCCCCCCCC(=O)CC(=O)Nc1c(C(C)C)cccc1C(C)C | -43% | -25%
22 nM | CCCCCCCCCCCCC1CCCC(C(=O)Nc2c(C(C)C)cccc2C(C)C)C(=O)N1 (stereo unspecified) | -47% | –
24 nM | CCCCCCCCCCCCCCC(=O)CC(=O)Nc1c(C(C)C)cccc1C(C)C | -57% | -34%
57 nM | CC(C)c1cccc(C(C)C)c1NC(=O)CC(=O)CCCCCCCCCCOC1CCCCO1 (stereo unspecified) | -67% | -17%
